Assay results: article PMC7797712 (Medicinal Chemistry Research, 2021)

system: cytoplasmic HBV-DNA replication in AML12HBV10 cells; experiment: Antiviral assay in AML12HBV10 cells; type: cell-based, hepatitis B virus; conditions: AML12HBV10 cells; SAR statement of the text
How it was run: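 AML12-derived mouse hepatocyte line carrying a tetracycline-inducible, envelope-deficient HBV genome; seeded at 2 × 10^4 cells/well in tetracycline-free medium. Next day, mock or twofold serial dilution (10 to 0.08 µM) for 48 h. Cells lysed in Tris-HCl pH 7.5/EDTA/NaCl/1% NP-40. Half the lysate NaOH-denatured, neutralised, dot-blotted and hybridised with 32P-labelled HBV minus-strand riboprobe. Phosphorimager quantification; EC50 = concentration reducing HBV DNA by 50%.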

Structure (SMILES) | Anti-HBV potency compared with 27 (58031), in words
COc1ccc(CN2CN(C(=O)Nc3ccc(F)c(Cl)c3)CCC2=O)c(OC)c1 [Compound 28, N-(3-chloro-4-fluorophenyl)-3-(2,4-dimethoxybenzyl)-4-oxotetrahydropyrimidine-1(2H)-carboxamide] | slightly weaker potency
O=C1CCN(C(=O)Nc2ccc(F)c(Cl)c2)CN1Cc1ccncc1 [Compound 29, N-(3-chloro-4-fluorophenyl)-4-oxo-3-(pyridin-4-ylmethyl)tetrahydropyrimidine-1(2H)-carboxamide] | less active
O=C1CCN(C(=O)Nc2ccc(F)c(Cl)c2)CN1Cc1ccccn1 [Compound 30, N-(3-chloro-4-fluorophenyl)-4-oxo-3-(pyridin-2-ylmethyl)tetrahydropyrimidine-1(2H)-carboxamide] | less active
O=C1CCN(C(=O)Nc2ccc(F)c(Cl)c2)CN1CC1CCN(c2ccccc2)C1 (centres unmarked) [Compound 32, N-(3-chloro-4-fluorophenyl)-4-oxo-3-((1-phenylpyrrolidin-3-yl)methyl)tetrahydropyrimidine-1(2H)-carboxamide] | failed to improve the potencies
O=C1CCN(C(=O)Nc2ccc(F)c(Cl)c2)CN1CC1CN(c2ccccc2)C(=O)O1 (centres unmarked) [Compound 33, N-(3-chloro-4-fluorophenyl)-4-oxo-3-((2-oxo-3-phenyloxazolidin-5-yl)methyl)tetrahydropyrimidine-1(2H)-carboxamide] | failed to improve the potencies
O=C1CCN(C(=O)Nc2cccc(Cl)c2)CN1Cc1ccc(F)cc1F [Compound 35, N-(3-chlorophenyl)-3-(2,4-difluorobenzyl)-4-oxotetrahydropyrimidine-1(2H)-carboxamide] | comparable activities
O=C1CCN(C(=O)Nc2ccc(F)c(C(F)F)c2)CN1Cc1ccc(F)cc1F [Compound 36, 3-(2,4-difluorobenzyl)-N-(3-(difluoromethyl)-4-fluorophenyl)-4-oxotetrahydropyrimidine-1(2H)-carboxamide] | comparable activities
O=C1CCN(C(=O)Nc2cc(F)c(F)c(F)c2)CN1Cc1ccc(F)cc1F [Compound 40, 3-(2,4-difluorobenzyl)-4-oxo-N-(3,4,5-trifluorophenyl)tetrahydropyrimidine-1(2H)-carboxamide] | reduced the activities
O=C1CCN(C(=O)Nc2cc(F)c(F)cc2Cl)CN1Cc1ccc(F)cc1F [Compound 41, N-(2-chloro-4,5-difluorophenyl)-3-(2,4-difluorobenzyl)-4-oxotetrahydropyrimidine-1(2H)-carboxamide] | reduced the activities
O=C1CCN(C(=O)Nc2cc(Cl)c(F)c(Cl)c2)CN1Cc1ccc(F)cc1F [Compound 42, N-(3,5-dichloro-4-fluorophenyl)-3-(2,4-difluorobenzyl)-4-oxotetrahydropyrimidine-1(2H)-carboxamide] | reduced the activities
O=C1CCN(C(=O)NCc2ccccc2F)CN1Cc1ccc(F)cc1F [Compound 43, 3-(2,4-difluorobenzyl)-N-(2-fluorobenzyl)-4-oxotetrahydropyrimidine-1(2H)-carboxamide] | not tolerated
CC1CC(=O)N(Cc2ccc(F)cc2F)CN1C(=O)Nc1ccc(F)c(Cl)c1 (centres unmarked) [Compound 44, N-(3-chloro-4-fluorophenyl)-3-(2,4-difluorobenzyl)-6-methyl-4-oxotetrahydropyrimidine-1(2H)-carboxamide] | reduced activity
O=C1CC(Cc2cc(F)c(F)cc2F)N(C(=O)Nc2ccc(F)c(Cl)c2)CN1Cc1ccc(F)cc1F (centres unmarked) [Compound 45, N-(3-chloro-4-fluorophenyl)-3-(2,4-difluorobenzyl)-4-oxo-6-(2,4,5-trifluorobenzyl)tetrahydropyrimidine-1(2H)-carboxamide] | deteriorated the potency
O=C1CC(CN2CCC(F)(F)CC2)N(C(=O)Nc2ccc(F)c(Cl)c2)CN1Cc1ccc(F)cc1F (centres unmarked) [Compound 46, N-(3-chloro-4-fluorophenyl)-3-(2,4-difluorobenzyl)-6-((4,4-difluoropiperidin-1-yl)methyl)-4-oxotetrahydropyrimidine-1(2H)-carboxamide] | deteriorated the potency
O=C1CC(CN2CCC(F)(F)C2)N(C(=O)Nc2ccc(F)c(Cl)c2)CN1Cc1ccc(F)cc1F (centres unmarked) [Compound 47, N-(3-chloro-4-fluorophenyl)-3-(2,4-difluorobenzyl)-6-((3,3-difluoropyrrolidin-1-yl)methyl)-4-oxotetrahydropyrimidine-1(2H)-carboxamide] | deteriorated the potency
CC1(C)CN(C(=O)Nc2ccc(F)c(Cl)c2)CN(Cc2ccc(F)cc2F)C1=O [Compound 48, N-(3-chloro-4-fluorophenyl)-3-(2,4-difluorobenzyl)-5,5-dimethyl-4-oxotetrahydropyrimidine-1(2H)-carboxamide] | diminished the activities only by two to threefold
O=C1C2CCCC2N(C(=O)Nc2ccc(F)c(Cl)c2)CN1Cc1ccc(F)cc1F (centres unmarked) [Compound 49, N-(3-chloro-4-fluorophenyl)-3-(2,4-difluorobenzyl)-4-oxooctahydro-1H-cyclopenta[d]pyrimidine-1-carboxamide] | diminished the activities only by two to threefold
O=C(Nc1ccc(F)c(Cl)c1)N1CC(c2ccccc2)C(=O)N(Cc2ccc(F)cc2F)C1 (centres unmarked) [Compound 50, N-(3-chloro-4-fluorophenyl)-3-(2,4-difluorobenzyl)-4-oxo-5-phenyltetrahydropyrimidine-1(2H)-carboxamide] | comparable or slightly better potencies
O=C(Nc1ccc(F)c(Cl)c1)N1CC(Cc2ccccc2)C(=O)N(Cc2ccc(F)cc2F)C1 (centres unmarked) [Compound 51, 5-benzyl-N-(3-chloro-4-fluorophenyl)-3-(2,4-difluorobenzyl)-4-oxotetrahydropyrimidine-1(2H)-carboxamide] | diminished the activities only by two to threefold
O=C(Nc1ccc(F)c(Cl)c1)N1CC(n2cc(C3CC3)nn2)C(=O)N(Cc2ccc(F)cc2F)C1 (centres unmarked) [Compound 52, N-(3-chloro-4-fluorophenyl)-5-(4-cyclopropyl-1H-1,2,3-triazol-1-yl)-3-(2,4-difluorobenzyl)-4-oxotetrahydropyrimidine-1(2H)-carboxamide] | comparable or slightly better potencies
O=C(NC1CN(C(=O)Nc2ccc(F)c(Cl)c2)CN(Cc2ccc(F)cc2F)C1=O)c1ccc(F)cc1F (centres unmarked) [Compound 53, N-(3-chloro-4-fluorophenyl)-5-(2,4-difluorobenzamido)-3-(2,4-difluorobenzyl)-4-oxotetrahydropyrimidine-1(2H)-carboxamide] | comparable or slightly better potencies

same assay, conditions: Hepatitis B virus, AML12HBV10, 48 h, read-out: EC50 (50% inhibitory concentration of cytoplasmic HBV-DNA replication)

Structure (SMILES) | EC50
O=C1CCN(C(=O)Nc2ccc(F)c(Cl)c2)CN1Cc1ccc(F)cc1 [Compound 21, N-(3-chloro-4-fluorophenyl)-3-(4-fluorobenzyl)-4-oxotetrahydropyrimidine-1(2H)-carboxamide] | 2.02 µM
O=C1CCN(C(=O)Nc2ccc(F)c(Cl)c2)CN1CCc1ccc(F)cc1 [Compound 22, N-(3-chloro-4-fluorophenyl)-3-(4-fluorophenethyl)-4-oxotetrahydropyrimidine-1(2H)-carboxamide] | 5.08 µM
